Test results taken from ChEMBL document CHEMBL4373718, “Germacrane Sesquiterpenoids as a New Type of Anticardiac Fibrosis Agent Targeting Transforming Growth Factor β Type I Receptor” (J Med Chem, 2019).
Activity calls are given as the source filed them. The calls are words filed in the database; no cut-off is given here.

Tests used:
[1] = molecular target: T1, TGF-beta receptor type-1 (Rattus norvegicus) (UniProt P80204); test: Inhibition of TGFbeta1 receptor in TGFbeta1-stimulated Sprague-Dawley rat cardiac fibroblasts assessed as reduction in collagen 3 expression measured after 12 hrs by Western blot analysis
T1 sequence (whole entry): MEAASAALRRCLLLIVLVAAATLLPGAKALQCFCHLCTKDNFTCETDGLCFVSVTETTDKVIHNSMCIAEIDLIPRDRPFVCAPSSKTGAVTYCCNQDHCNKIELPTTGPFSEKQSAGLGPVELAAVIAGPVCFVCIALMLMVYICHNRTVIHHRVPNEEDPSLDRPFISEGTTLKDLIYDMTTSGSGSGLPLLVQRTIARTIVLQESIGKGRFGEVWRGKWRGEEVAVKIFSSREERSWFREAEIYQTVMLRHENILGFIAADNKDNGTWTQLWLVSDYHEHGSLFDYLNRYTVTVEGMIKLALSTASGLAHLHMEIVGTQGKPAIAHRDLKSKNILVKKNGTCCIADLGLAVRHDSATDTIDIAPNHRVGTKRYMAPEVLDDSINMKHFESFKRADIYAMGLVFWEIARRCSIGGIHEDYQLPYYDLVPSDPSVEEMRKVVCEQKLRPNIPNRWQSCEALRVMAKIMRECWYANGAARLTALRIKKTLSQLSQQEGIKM
In short: (§1)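 Primary rat cardiac fibroblasts (passages 2–4, 3×10^5 per well) treated with compound plus 10 ng/mL TGFβ1 for 12 h; tested at 2.5, 5 and 10 µM. Lysates run on 10% SDS-PAGE (30 µg protein), probed for FN, α-SMA and collagen I/III, and quantified by densitometry against GAPDH. N=3 independent experiments.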

[2] = molecular target: T1, TGF-beta receptor type-1 (Rattus norvegicus); test: Inhibition of TGFbeta1 receptor in TGFbeta1-stimulated Sprague-Dawley rat cardiac fibroblasts assessed as reduction in fibronectin mRNA expression at 2.5 to 10 uM measured after 12 hrs by qRT-PCR analysis
In short: (§2)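 Primary rat cardiac fibroblasts (3×10^5 per well) treated with compound plus 10 ng/mL TGFβ1 for 12 h. Total RNA extracted and target transcripts measured by SYBR Green qRT-PCR, normalized to GAPDH.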

Rattus norvegicus [3] = test: Antifibrotic activity in abdominal aortic constriction Sprague-Dawley rat model of cardiac fibrosis assessed as down regulation of fibronectin expression in heart at 5 mg/kg, ip administered once daily for 4 weeks measured post-last dose by Western blot analysis; type: functional, organism-based
In short: (§3)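 AAC rats dosed ip daily for 4 weeks, n=8 per group. Hearts homogenized in lysis buffer with protease and phosphatase inhibitors and spun at 12,000 rpm for 30 min at 4 °C. Nuclear and cytoplasmic fractions prepared with a kit. Protein measured by BCA; 30 µg run on 10% SDS-PAGE, transferred to PVDF and immunoblotted; bands quantified by densitometry.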

Rattus norvegicus [4] = test: Antifibrotic activity in abdominal aortic constriction Sprague-Dawley rat model of cardiac fibrosis assessed as reduction in Smad3 phosphorylation in heart at 5 mg/kg, ip administered once daily for 4 weeks measured post-last dose by immunohistochemical analysis; type: functional, organism-based
In short: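 AAC rats dosed ip daily for 4 weeks, n=8 per group. Phospho-Smad2/3 stained by immunohistochemistry on 4 µm paraffin heart sections. Stained area summed over 6 fields per rat for statistics.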

Rattus norvegicus [5] = test: Antifibrotic activity in abdominal aortic constriction Sprague-Dawley rat model of cardiac fibrosis assessed as ejection fraction at 5 mg/kg, ip administered once daily for 4 weeks measured post-last dose by echocardiography (reference value: 79.59 +/- 3.13%); type: functional
Rattus norvegicus [6] = test: Antifibrotic activity in abdominal aortic constriction Sprague-Dawley rat model of cardiac fibrosis assessed as diastolic left ventricular posterior wall thickness at 5 mg/kg, ip administered once daily for 4 weeks measured post-last dose by echocardiography (reference value: 2.33 +/- 0.31 mm); type: functional
[7] = Cytotoxicity against Sprague-Dawley rat cardiac fibroblasts assessed as reduction in cell viability at 25 uM measured after 48 hrs by MTT assay
In short: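 Primary adult male SD rat cardiac fibroblasts at passages 2–4, 5000 cells per well. Treated for 48 h, then MTT (5 mg/mL) for 4 h. Formazan dissolved in DMSO and absorbance read at 570 nm. Triplicate wells, three independent experiments.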

[8] = molecular target: T1, TGF-beta receptor type-1 (Rattus norvegicus); test: Inhibition of TGFbeta1 receptor in TGFbeta1-stimulated Sprague-Dawley rat cardiac fibroblasts assessed as reduction in collagen 3 mRNA expression at 2.5 to 10 uM measured after 12 hrs by qRT-PCR analysis; in short: as §2
[9] = molecular target: T1, TGF-beta receptor type-1 (Rattus norvegicus); test: Inhibition of TGFbeta1 receptor in TGFbeta1-stimulated Sprague-Dawley rat cardiac fibroblasts assessed as reduction in collagen 1 expression measured after 12 hrs by Western blot analysis; in short: as §1
Rattus norvegicus [10] = test: Antifibrotic activity in abdominal aortic constriction Sprague-Dawley rat model of cardiac fibrosis assessed as reduction in Smad2 nuclear translocation in heart at 5 mg/kg, ip administered once daily for 4 weeks measured post-last dose by Western blot analysis; type: functional, organism-based; in short: as §3
Rattus norvegicus [11] = test: Antifibrotic activity in abdominal aortic constriction Sprague-Dawley rat model of cardiac fibrosis assessed as diastolic left ventricular anterior wall thickness at 5 mg/kg, ip administered once daily for 4 weeks measured post-last dose by echocardiography (reference value: 2.48 +/- 0.42 mm); type: functional
Rattus norvegicus [12] = test: Antifibrotic activity in abdominal aortic constriction Sprague-Dawley rat model of cardiac fibrosis assessed as fractional shortening at 5 mg/kg, ip administered once daily for 4 weeks measured post-last dose by echocardiography (reference value: 48.17 +/- 4.69%); type: functional
Rattus norvegicus [13] = test: Antifibrotic activity in abdominal aortic constriction Sprague-Dawley rat model of cardiac fibrosis assessed as reduction in Smad3 phosphorylation in heart at 5 mg/kg, ip administered once daily for 4 weeks measured post-last dose by Western blot analysis; type: functional, organism-based; in short: as §3
[14] = molecular target: T1, TGF-beta receptor type-1 (Rattus norvegicus); test: Inhibition of TGFbeta1 receptor in TGFbeta1-stimulated Sprague-Dawley rat cardiac fibroblasts assessed as reduction in alpha-SMA mRNA expression at 2.5 to 10 uM measured after 12 hrs by qRT-PCR analysis; in short: as §2
[15] = molecular target: T1, TGF-beta receptor type-1 (Rattus norvegicus); test: Inhibition of TGFbeta1 receptor in TGFbeta1-stimulated Sprague-Dawley rat cardiac fibroblasts assessed as reduction in Smad2 nuclear translocation at 10 uM measured after 5 mins by Western blot analysis
In short: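 Primary rat cardiac fibroblasts treated with 10 µM compound plus 10 ng/mL TGFβ1 for 5 min. Nuclear and cytosolic fractions separated with a kit and Smad2/Smad3 measured by Western blot.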

[16] = molecular target: TGF-beta receptor type-2 (Homo sapiens) (UniProt P37173); test: Inhibition of recombinant human N-terminal GST-tagged TGFbeta2 receptor (190 to end residues) expressed in baculovirus infected Sf9 insect cells up to 100 uM using MBP as substrate measured after 2 hrs by ADP-Glo assay
In short: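 Recombinant human TβRII produced in Sf9 cells. Compound serially diluted from DMSO and incubated with enzyme, 50 µM ATP and 0.1 g/L MBP for 2 h at room temperature. Kinase activity read as ADP generated.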

Sequence of TGF-beta receptor type-2 (Homo sapiens) (P37173 whole entry): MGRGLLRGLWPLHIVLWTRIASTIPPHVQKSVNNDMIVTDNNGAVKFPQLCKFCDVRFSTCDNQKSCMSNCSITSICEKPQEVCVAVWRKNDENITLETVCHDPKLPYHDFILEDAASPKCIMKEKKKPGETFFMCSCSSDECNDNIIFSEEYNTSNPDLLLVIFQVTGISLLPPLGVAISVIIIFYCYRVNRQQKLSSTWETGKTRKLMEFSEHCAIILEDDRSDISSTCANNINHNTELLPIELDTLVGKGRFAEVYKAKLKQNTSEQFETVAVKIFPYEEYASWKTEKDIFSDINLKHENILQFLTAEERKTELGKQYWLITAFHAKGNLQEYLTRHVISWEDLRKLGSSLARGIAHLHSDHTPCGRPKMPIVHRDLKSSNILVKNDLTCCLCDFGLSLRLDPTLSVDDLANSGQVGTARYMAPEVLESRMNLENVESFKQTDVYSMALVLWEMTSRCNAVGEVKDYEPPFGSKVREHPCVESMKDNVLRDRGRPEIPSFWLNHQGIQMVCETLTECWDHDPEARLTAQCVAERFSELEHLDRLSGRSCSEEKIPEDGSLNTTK

inhibition [1]: Dose-dependent effect
inhibition [2]: Active
inhibition [8]: Active
inhibition [9]: Dose-dependent effect
inhibition [14]: Active
inhibition [15]: Active
inhibition [16]: inactive
Structure (SMILES): C=C(C)[C@@H]1C/C=C(\C)C(=O)CCC2=C[C@@H]1OC2=O
Activity (Rattus norvegicus [3]): Active
Activity (Rattus norvegicus [4]): Active
Activity (Rattus norvegicus [5]): 71.38%
Activity (Rattus norvegicus [6]): 2 mm
Activity [7]: Non-Toxic
Activity (Rattus norvegicus [10]): Active
Activity (Rattus norvegicus [11]): 2.11 mm
Activity (Rattus norvegicus [12]): 42.54%
Activity (Rattus norvegicus [13]): Active
